Published values collected from several papers.
SIRT6: NAD-dependent protein deacylase sirtuin-6 (SIRT6, Homo sapiens, UniProt Q8N6T7)
PBK: Lymphokine-activated killer T-cell-originated protein kinase (PBK, Homo sapiens, UniProt Q96KB5)

| Compound | target | effect on | action | technique | tested at | endpoint | value |
| --- | --- | --- | --- | --- | --- | --- | --- |
| NC(=O)c1ccc(C(=O)NOCc2ccc(Sc3ccc(N)cc3)c(C(F)(F)F)c2)cc1 | SIRT6 | enzyme activity | inhibitor | fluorescence | 100 µM | inhibition | 97.3% |
| Nc1nonc1-n1cc(C(=O)N/N=C/c2ccc(F)cc2)nn1 | SIRT6 | enzyme activity | inhibitor | fluorescence | 100 µM | remaining activity | 43% |
| NC(=O)c1ccc(C(=O)NOCc2ccc(C(F)(F)F)c(Cl)c2)cc1 | SIRT6 | enzyme activity | inhibitor | fluorescence | 100 µM | inhibition | 90.4% |
| CCC1(CC)NC(=O)c2c(c3ccc(Cl)c(Cl)c3n2C)C1C#N (centres unmarked) | PBK | thermal stability | – | DSF | 10 µM | ΔTm | 0 °C |
| COc1cc(Cl)c(C(=O)N[C@@H](CN[C@H]2CC[C@@H](N)CC2)Cc2ccc(C#N)cc2)cc1-c1ccc(CN[C@H](C)c2ccc(C)cc2)o1 | [Pyruvate dehydrogenase (acetyl-transferring)] kinase isozyme 4, mitochondrial (PDK4, Homo sapiens, UniProt Q16654) | enzyme activity | inhibitor | – | 1 µM | remaining activity | 103% |
| Cn1c2c(Cl)c(Cl)ccc2c2cc[nH]c(=O)c21 | PBK | thermal stability | – | DSF | 10 µM | ΔTm | -0.6 °C |
| Nc1nonc1-n1cc(C(=O)N/N=C/c2ccc(O)cc2)nn1 | SIRT6 | enzyme activity | inhibitor | fluorescence | 100 µM | remaining activity | 34.5% |
| CCCOc1ccc(OC)c(F)c1C(=O)c1ccc(C(=O)N[C@@H]2CNC[C@H]2NC(=O)c2ccc3[nH]ncc3c2)cc1 | Angiopoietin-1 receptor (TEK, Homo sapiens, UniProt Q02763, Y897S) | enzyme activity | inhibitor | – | 10 µM | remaining activity | 47% |
| CC/C(=N\NC(=O)NCc1cccc(O)c1)c1ccc(O)c(C)c1O | ALK tyrosine kinase receptor (ALK, Homo sapiens, UniProt Q9UM73, G1269A) | enzyme activity | inhibitor | – | 0.1 µM | inhibition | 0.4% |
| Cc1cnc(NC2CCOCC2)nc1-n1cnc(C(=O)NC(CN)c2cc(F)cc(Cl)c2)c1 (centres unmarked) | Angiopoietin-1 receptor (TEK, Homo sapiens, UniProt Q02763, R849W) | enzyme activity | inhibitor | radiometric | 1 µM | remaining activity | 100% |
| Nc1nonc1-n1cc(C(=O)N/N=C/c2ccco2)nn1 | SIRT6 | enzyme activity | inhibitor | fluorescence | 100 µM | remaining activity | 40.9% |
| Cn1c2c(c3ccc(Cl)c(Cl)c31)C(C#N)C1(CCOCC1)NC2=O (centres unmarked) | PBK | thermal stability | – | DSF | 10 µM | ΔTm | -0.4 °C |
| Nc1nonc1-n1cc(C(=O)N/N=C/c2cccnc2)nn1 | SIRT6 | enzyme activity | inhibitor | fluorescence | 100 µM | remaining activity | 26% |
| Cn1c2c(Cl)c(Cl)ccc2c2cn[nH]c(=O)c21 | PBK | thermal stability | – | DSF | 10 µM | ΔTm | -0.3 °C |
| NC(=O)c1ccc(C(=O)NOCc2cccc(F)c2)cc1 | SIRT6 | enzyme activity | inhibitor | fluorescence | 100 µM | inhibition | 74.1% |
| O=C(Nc1ccc(S(=O)(=O)N2CCC(Cl)CC2)cc1)c1ccc([N+](=O)[O-])o1 | Voltage-dependent N-type calcium channel subunit alpha-1B (Cacna1b, Rattus norvegicus, UniProt Q02294) | cell-free assay | – | – | 10 µM | inhibition | 18% |

| Compound | target | effect on | action | technique | tested at | endpoint | value |
| --- | --- | --- | --- | --- | --- | --- | --- |
| Nc1nonc1-n1cc(C(=O)N/N=C/c2ccc(O)c(O)c2O)nn1 | SIRT6 | enzyme activity | inhibitor | fluorescence | 100 µM | remaining activity | 51.3% |
| Cn1c2c(c3ccc(Cl)c(Cl)c31)C(C#N)C(C)(C)NC2=O (centres unmarked) | PBK | thermal stability | – | DSF | 10 µM | ΔTm | -0.6 °C |
| COc1ccc(Sc2ccc(CONC(=O)c3ccc(C(N)=O)cc3)cc2C(F)(F)F)cc1 | SIRT6 | enzyme activity | inhibitor | fluorescence | 100 µM | inhibition | 97.4% |
| Nc1nonc1-n1cc(C(=O)N/N=C/c2ccc(C(F)(F)F)cc2C(F)(F)F)nn1 | SIRT6 | enzyme activity | inhibitor | fluorescence | 100 µM | remaining activity | 32.5% |
| CC1(C)NC(=O)c2[nH]c3c(Cl)c(Cl)ccc3c2C1C#N (centres unmarked) | Serine/threonine-protein kinase VRK1 (VRK1, Homo sapiens, UniProt Q99986) | thermal stability | – | DSF | 10 µM | ΔTm | 0.2 °C |
| Nc1ncnc2occ(-c3ccc(NC(=O)Nc4cc(C(F)(F)F)ccc4F)cc3)c12 | ALK tyrosine kinase receptor (ALK, Homo sapiens, UniProt Q9UM73, C1156Y) | cell-free assay | – | – | 20 µM | remaining signal | 1.1% |
| Cc1ccc(C(=O)Nc2ccc(CN3CCN(C)CC3)c(C(F)(F)F)c2)cc1C#Cc1cnc2cccnn12 | Serine/threonine-protein kinase TNNI3K (TNNI3K, Homo sapiens, UniProt Q59H18) | cell-free assay | – | – | 23.5 nM | remaining signal | 50% |
| COC(=O)c1ccc(O)c(/C=N/NC(=O)c2cn(-c3nonc3N)nn2)c1 | SIRT6 | enzyme activity | inhibitor | fluorescence | 100 µM | remaining activity | 99.6% |
| CNC(=O)c1ccc(C(=O)NOCc2ccc(C(F)(F)F)cc2)cc1 | SIRT6 | enzyme activity | inhibitor | fluorescence | 100 µM | inhibition | 35.3% |
| Nc1nonc1-n1cc(C(=O)N/N=C/c2cccc([N+](=O)[O-])c2O)nn1 | SIRT6 | enzyme activity | inhibitor | fluorescence | 100 µM | remaining activity | 41.4% |
| NC(=O)c1ccc(C(=O)NOCc2cccc(Br)c2)cc1 | SIRT6 | enzyme activity | inhibitor | fluorescence | 100 µM | inhibition | 82.3% |
| Cn1c2c(c3ccc(Cl)c(Cl)c31)C(C#N)C1(CCCC1)NC2=O (centres unmarked) | PBK | thermal stability | – | DSF | 10 µM | ΔTm | 0 °C |
| Cc1cccc(Sc2ccc(CONC(=O)c3ccc(C(N)=O)cc3)cc2C(F)(F)F)c1 | SIRT6 | enzyme activity | inhibitor | fluorescence | 100 µM | inhibition | 100% |
| CN1CCC2(CC1)NC(=O)c1c(c3ccc(Cl)c(Cl)c3n1C)C2C#N (racemic) | PBK | thermal stability | – | DSF | 10 µM | ΔTm | -0.2 °C |
| NC(=O)c1ccc(C(=O)NOCc2ccc(Cl)cc2)cc1 | SIRT6 | enzyme activity | inhibitor | fluorescence | 100 µM | inhibition | 79.5% |
| Cc1cnc(Nc2ccc(OCCN3CCCC3)cc2)nc1Nc1cccc(S(=O)(=O)NC(C)(C)C)c1 | Bromodomain-containing protein 7 (BRD7, Homo sapiens, UniProt Q9NPI1) | thermal stability | – | DSF | 10 µM | ΔTm | 0.22 °C |
